Experimental data reported in ChEMBL document CHEMBL2163287, “Nitro seco analogues of the duocarmycins containing sulfonate leaving groups as hypoxia-activated prodrugs for cancer therapy” (J Med Chem, 2012).
pIC50: −log10 of the molar value. Active and inactive are the calls of the source. No cut-off for these calls is given here.

Key:
HT-29 [1] = assay: Ratio of C10 for human HT-29 cells under oxic condition to C10 for human HT-29 cells under hypoxic condition by clonogenic assay; assay type: functional
Summary of the method: (§1)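 Cells were exposed to drug in duplicate for 4 h at 37 °C, either aerobic (95% air, 5% CO₂) or in an anaerobic chamber (<0.001% O₂). Medium was αMEM + 10% FCS with added glucose (final 17 mmol/L) and 200 μmol/L 2′-deoxycytidine. Cells were then trypsinized and plated; colonies >50 cells were counted after 14 days (methylene blue). C10 = concentration giving 10% survival vs controls; HCR = C10(oxic)/C10(hypoxic).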

HT-29 [2] = assay: Ratio of IC50 for human HT-29 cells under oxic condition to IC50 for human HT-29 cells under hypoxic condition; assay type: functional
Summary of the method: (§2)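 Log-phase monolayers were exposed 4 h under 20% O₂ or anoxia (<20 ppm O₂), then stained with sulforhodamine B 5 days later. IC50, interpolated as the concentration reducing cell density to 50% of same-plate controls, is given as mean of 3−9 experiments. HCR = IC50(oxic)/IC50(hypoxic), taken as the mean of intraexperiment ratios from 3−6 experiments.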

HCT-116 = assay: Ratio of IC50 for human HCT116 cells under oxic condition to IC50 for human HCT116 cells under hypoxic condition; assay type: functional
Summary of the method: (§3)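 Antiproliferative assay on the cell-line panel: 4 h drug exposure under 20% O₂ or anoxia (<20 ppm O₂), then sulforhodamine B staining after 5 days. HCR = IC50(oxic)/IC50(hypoxic), taken as the mean of intraexperiment ratios from 2−5 experiments.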

SiHa [3] = assay: Antitumor activity against human SiHa cells xenografted in immunocompromized gamma irradiated mouse assessed as number of colony forming cells per gram of tumor tissue at 13 umol/kg, iv tumor excised post 18 hrs followed by culturing for 14 days; assay type: functional
Summary of the method: (§4)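 SiHa tumours grown subcutaneously in male mice from 10⁷ cultured cells; randomized at 8−10 mm mean diameter. Compound in phosphate-buffered saline with 4 equiv sodium bicarbonate, given via tail vein at the stated dose, alone or 5 min after 15 Gy whole-body cobalt-60 γ irradiation. Tumours excised 18 h after dosing, cells cultured 14 days for clonogens. Groups of 3 (drug alone) or 5 (radiation + drug).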

[4] = Ratio of IC50 for human H1299 cells under oxic condition to IC50 for human H1299 cells under hypoxic condition; assay type: functional; summary of the method: as §3
HT-29 [5] = assay: Cytotoxicity against human HT-29 cells under oxic condition after 4 hrs by clonogenic assay; assay type: functional, cell-based; summary of the method: as §1
A549 = assay: Ratio of IC50 for human A549 cells under oxic condition to IC50 for human A549 cells under hypoxic condition; assay type: functional; summary of the method: as §3
SiHa [6] = assay: Cytotoxicity against human SiHa cells under hypoxic condition assessed as inhibition of cell proliferation after 4 hrs; assay type: functional, cell-based
Summary of the method: (§5)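 Log-phase monolayers were exposed to drug for 4 h, aerobic (20% O2) for line 5 and anoxic (<20 ppm O2) for line 4. Cell density was read by sulforhodamine B staining 5 days later. IC50 was interpolated as the concentration reducing density to 50% of same-plate controls; mean ± SEM of 3–9 experiments.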

HT-29 [7] = assay: Cytotoxicity against human HT-29 cells under oxic condition assessed as inhibition of cell proliferation after 4 hrs by SRB method; assay type: functional, cell-based; details: HT-29, 4 h; summary of the method: as §2
C-33-A = assay: Ratio of IC50 for human C33A cells under oxic condition to IC50 for human C33A cells under hypoxic condition; assay type: functional; summary of the method: as §3
SiHa [8] = assay: Antitumor activity against human SiHa cells xenografted in immunocompromized mouse assessed as number of colony forming cells per gram of tumor tissue at 13 umol/kg, iv tumor excised post 18 hrs followed by culturing for 14 days; assay type: functional; summary of the method: as §4
SiHa [9] = assay: Cytotoxicity against human SiHa cells under oxic condition assessed as inhibition of cell proliferation after 4 hrs; assay type: functional, cell-based; summary of the method: as §5
HT-29 [10] = assay: Cytotoxicity against human HT-29 cells under hypoxic condition assessed as inhibition of cell proliferation after 4 hrs by SRB method; assay type: functional, cell-based; details: HT-29, 4 h; summary of the method: as §2
NCI-H460 [11] = assay: Ratio of IC50 for human H460 cells under oxic condition to IC50 for human H460 cells under hypoxic condition; assay type: functional; summary of the method: as §3
HT-29 [12] = assay: Cytotoxicity against human HT-29 cells under hypoxic condition after 4 hrs by clonogenic assay; assay type: functional, cell-based; summary of the method: as §1
SiHa [13] = assay: Antitumor activity against human SiHa cells xenografted in immunocompromized gamma irradiated mouse assessed as log cell kill at 13 umol/kg, iv tumor excised post 18 hrs followed by culturing for 14 days under hypoxic condition; assay type: functional
Summary of the method: (§6)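 Male immunocompromised mice bearing subcutaneous tumours (10^7 cultured cells), randomized at 8–10 mm mean diameter. Compound in PBS with 4 equiv sodium bicarbonate given iv (tail vein), alone or 5 min after 15 Gy whole-body cobalt-60 γ-irradiation, which sterilizes oxygenated cells. Tumours excised 18 h after dosing and plated for clonogens for 14 days. n = 3 (vehicle or compound alone) or 5 (irradiated groups).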

SiHa [14] = assay: Cytotoxicity against human SiHa cells under oxic condition after 4 hrs by clonogenic assay; assay type: functional, cell-based; summary of the method: as §1
SiHa [15] = assay: Cytotoxicity against human SiHa cells under hypoxic condition assessed as after 4 hrs by clonogenic assay; assay type: functional, cell-based; summary of the method: as §1
NCI-H460 [16] = assay: Antitumor activity against human H460 cells xenografted in immunocompromized gamma irradiated mouse under hypoxic condition assessed as log cell kill at 75 umol/kg, iv tumor excised post 18 hrs followed by culturing for 14 days; assay type: functional; summary of the method: as §6
SiHa [17] = assay: Antitumor activity against human SiHa cells xenografted in immunocompromized mouse assessed as number of colony forming cells per gram of tumor tissue at 42 umol/kg, iv tumor excised post 18 hrs followed by culturing for 14 days; assay type: functional; summary of the method: as §4
NCI-H460 [18] = assay: Toxicity in human H460 cells xenografted immunocompromized mouse at 75 umol/kg, iv; details: in vivo
SiHa [19] = assay: Antitumor activity against human SiHa cells xenografted in immunocompromized gamma irradiated mouse assessed as log cell kill at 42 umol/kg, iv tumor excised post 18 hrs followed by culturing for 14 days under hypoxic condition; assay type: functional; summary of the method: as §6
SiHa [20] = assay: Antitumor activity against human SiHa cells xenografted in immunocompromized gamma irradiated mouse assessed as number of colony forming cells per gram of tumor tissue at 42 umol/kg, iv tumor excised post 18 hrs followed by culturing for 14 days; assay type: functional; summary of the method: as §4

Compound: COc1ccc(/C=C/C(=O)N2CC(COS(=O)(=O)Cc3ccccc3)c3c2cc([N+](=O)[O-])c2cc(C(N)=O)ccc32)cc1 (stereo not given)
- Ratio (HT-29 [1]): 4090
- Ratio IC50 (HT-29 [2]): 40
- Ratio IC50 (HCT-116): 403
- log10cfu (SiHa [3]): 4.3
- Ratio IC50 [4]: 644
- Activity (HT-29 [5]): Active
- Ratio IC50 (A549): 34
- pIC50 (SiHa [6]): 7.34
- pIC50 (HT-29 [7]): 5.15
- Ratio IC50 (C-33-A): 184
- log10cfu (SiHa [8]): 6.87
- pIC50 (SiHa [9]): 5.68
- pIC50 (HT-29 [10]): 6.77
- Ratio IC50 (NCI-H460 [11]): 104
- Activity (HT-29 [12]): Active
- LCK (SiHa [13]): 1.16

Compound: NC(=O)c1ccc2c3c(cc([N+](=O)[O-])c2c1)N(C(=O)c1cc2cc(OCCO)ccc2[nH]1)CC3COS(=O)(=O)Cc1ccccc1 (stereo not given)
- Ratio IC50 (HT-29 [2]): 105
- Ratio IC50 (HCT-116): 127
- Ratio IC50 [4]: 255
- Ratio IC50 (A549): 38
- pIC50 (SiHa [6]): 6.62
- pIC50 (HT-29 [7]): 4.66
- Ratio IC50 (C-33-A): 93
- pIC50 (SiHa [9]): 4.73
- Activity (SiHa [14]): Active
- pIC50 (HT-29 [10]): 6.66
- Activity (SiHa [15]): Active
- Ratio IC50 (NCI-H460 [11]): >114

Compound: COc1cc2cc(C(=O)N3CC(COS(=O)(=O)Cc4ccccc4)c4c3cc([N+](=O)[O-])c3cc(C(N)=O)ccc43)[nH]c2c(OC)c1OC (stereo not given)
- Ratio IC50 (HT-29 [2]): 1370
- Ratio IC50 (HCT-116): 13
- Ratio IC50 [4]: 86
- Ratio IC50 (A549): 6.7
- pIC50 (SiHa [6]): 6.74
- pIC50 (HT-29 [7]): 5.04
- Ratio IC50 (C-33-A): 76
- pIC50 (SiHa [9]): 6.00
- Activity (SiHa [14]): Active
- pIC50 (HT-29 [10]): 7.80
- Activity (SiHa [15]): Active
- Ratio IC50 (NCI-H460 [11]): 32

Compound: COc1cc2cc(C(=O)N3CC(COS(C)(=O)=O)c4c3cc([N+](=O)[O-])c3cc(S(=O)(=O)NCCOP(=O)(O)O)ccc43)[nH]c2c(OC)c1OC (stereo not given)
- LCK (NCI-H460 [16]): 0.6
- log10cfu (SiHa [17]): 7.15
- Activity (NCI-H460 [18]): Non-toxic
- LCK (SiHa [19]): 0.6
- log10cfu (SiHa [20]): 4.38

Compound: COc1cc2cc(C(=O)N3CC(COS(=O)(=O)Cc4ccccc4)c4c3cc([N+](=O)[O-])c3cc(S(N)(=O)=O)ccc43)[nH]c2c(OC)c1OC (stereo not given)
- Ratio IC50 (HT-29 [2]): 1010
- Ratio IC50 (HCT-116): 193
- Ratio IC50 [4]: 226
- Ratio IC50 (A549): 20
- pIC50 (SiHa [6]): 6.74
- pIC50 (HT-29 [7]): 4.46
- Ratio IC50 (C-33-A): 177
- pIC50 (SiHa [9]): 4.89
- pIC50 (HT-29 [10]): 7.38
- Ratio IC50 (NCI-H460 [11]): 0.67
